One experiment has as its system 143B. In words: Antiproliferative activity against human 143B cells after 48 hrs by MTT assay. It counts as functional, cell-based. In general terms: Tetrazolium dyes change colour on reduction, which living cells bring about.
The target in experiment [1] is Procathepsin L (Homo sapiens) (UniProt P07711). In words: Inhibition of Cathepsin-L (unknown origin) at 5 uM preincubated for 15 mins followed by Z-Phe-Arg-AMC addition measured after 30 mins by fluorescence assay relative to control. The procedure, abridged:
(§1)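 Run as for the Cat K assay: enzyme in 50 mM sodium acetate, 2.5 mM EDTA, 1 mM DTT, pH 6.0, compounds screened at 5 μM, 15 min preincubation at 37°C, substrate added, fluorescence (ex 355/em 460 nm) read at 30 min. Substrates: Cat B Z-Arg-Arg-AMC; Cat S Ac-Lys-Gln-Lys-Leu-Arg-AMC; Cat L as for Cat K.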

Experiment [2] addresses Cathepsin B (Homo sapiens) (UniProt P07858). As to the kind of experiment: Inhibition of Cathepsin-B (unknown origin) at 5 uM preincubated for 15 mins followed by Z-Arg-Arg-AMC addition measured after 30 mins by fluorescence assay relative to control. The procedure, abridged: as §1
Experiment [3] addresses T1, Cathepsin K (Homo sapiens) (UniProt P43235).
T1 sequence (whole entry): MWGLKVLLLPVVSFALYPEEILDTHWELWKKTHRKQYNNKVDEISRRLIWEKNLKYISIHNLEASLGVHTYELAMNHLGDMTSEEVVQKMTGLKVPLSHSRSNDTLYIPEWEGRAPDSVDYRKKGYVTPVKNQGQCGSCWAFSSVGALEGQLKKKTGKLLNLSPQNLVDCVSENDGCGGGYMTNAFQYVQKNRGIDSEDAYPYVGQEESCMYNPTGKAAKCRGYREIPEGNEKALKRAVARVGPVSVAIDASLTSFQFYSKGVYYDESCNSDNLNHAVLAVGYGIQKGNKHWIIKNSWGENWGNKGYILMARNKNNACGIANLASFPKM
As to the kind of experiment: Inhibition of recombinant human Cathepsin-K at 5 uM preincubated for 15 mins followed by Z-Phe-Arg-AMC addition measured after 30 mins by fluorescence assay relative to control. In a few lines: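 Recombinant human Cat K (5.5 ng/mL) in 50 mM sodium acetate, 2.5 mM EDTA, 1 mM DTT, pH 6.0, preincubated with compound (5 μM screen) 15 min at 37°C. Reaction started with Z-Phe-Arg-AMC (10 μM, as added). Fluorescence (ex 355/em 460 nm) read after 30 min; inhibition rate calculated from intensity.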

For the next experiment, the system named is MCF7. In words: Antiproliferative activity against human MCF7 cells after 48 hrs by MTT assay. Format: functional, cell-based. The settings on record: for IC50: MCF7, 48 h.
In experiment [4] the target is Cathepsin S (Homo sapiens) (UniProt P25774). As to the kind of experiment: Inhibition of Cathepsin-S (unknown origin) at 5 uM preincubated for 15 mins followed by Ac-Lys-Gln-Lys-Leu-Arg-AMC addition measured after 30 mins by fluorescence assay relative to control. In a few lines:
as §1

The next experiment relates to HCT-116. As to the kind of experiment: Antiproliferative activity against human HCT116 cells after 48 hrs by MTT assay. It counts as functional, cell-based. The settings on record: for IC50: HCT-116, 48 h. The procedure, abridged:
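Cells grown in RPMI 1640 with 10% FBS; about 4×10^3 cells per well seeded, held 24 h at 37°C in 5% CO2, then exposed to compounds at six concentrations (0.001–100 μM) for 48 h. MTT added at 0.5 mg/mL final for 4 h at 37°C, formazan dissolved in DMSO, absorbance read at 540 nm.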

A word on the IC50: it is the concentration at which inhibition is half-maximal. One may read the inhibition as the percentage by which the read-out fell short of the control.

Sequence of Procathepsin L (Homo sapiens) (P07711 114-333 limits assumed): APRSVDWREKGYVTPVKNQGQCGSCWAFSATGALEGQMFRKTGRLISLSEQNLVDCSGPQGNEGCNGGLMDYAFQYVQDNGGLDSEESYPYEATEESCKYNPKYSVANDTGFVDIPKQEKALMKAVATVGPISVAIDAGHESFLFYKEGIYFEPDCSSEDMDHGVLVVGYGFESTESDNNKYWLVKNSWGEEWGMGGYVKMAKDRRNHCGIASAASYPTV
Sequence of Cathepsin S (Homo sapiens) (P25774 115-331 limits assumed): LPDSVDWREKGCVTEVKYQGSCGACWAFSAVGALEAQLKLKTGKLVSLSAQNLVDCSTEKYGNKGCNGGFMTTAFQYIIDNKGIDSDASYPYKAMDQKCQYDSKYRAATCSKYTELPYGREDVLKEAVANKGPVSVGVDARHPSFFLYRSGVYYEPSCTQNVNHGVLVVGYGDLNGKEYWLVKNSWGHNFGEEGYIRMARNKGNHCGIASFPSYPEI

In the case of `Cc1ccccc1S(=O)(=O)Nc1cccc(/C=C/C(=O)c2nc3ccccc3[nH]2)c1`, the IC50 in the experiment with 143B came to 4.06 µM; with MCF7 it was 4.13 µM; in the experiment with HCT-116, 0.955 µM. Besides, the inhibition in experiment [1] came to 71.3%; in experiment [2] it was 40%; in experiment [3] it was 91.3%; in experiment [4] it was 47.8%.
Turning to `Cc1ccccc1C(=O)Nc1cccc(/C=C/C(=O)c2nc3ccccc3[nH]2)c1`, the concentration for half-maximal inhibition (IC50) with 143B turned out to be 8.29 µM; with MCF7 it was 5.87 µM; with HCT-116, 1.87 µM.
On to `Cc1ccc(S(=O)(=O)Nc2cccc(/C=C/C(=O)c3nc4ccccc4[nH]3)c2)cc1`, for which the IC50 in the experiment on 143B was determined as 3.22 µM; with MCF7 it was 3.22 µM; in the experiment on HCT-116, 1.99 µM. Also, the inhibition in experiment [1] was 93.8%; in experiment [2], 34.3%; in experiment [3] it was 86%; in experiment [4], 22%.
Turning to `O=C(Nc1cccc(/C=C/C(=O)c2nc3ccccc3[nH]2)c1)c1cccc(Cl)c1`, the IC50 stood at 3.37 µM with 143B, 7.83 µM in the experiment with MCF7 and 1.12 µM with HCT-116. The inhibition was 86% in experiment [1], 30.5% in experiment [2], 73% in experiment [3] and 19.5% in experiment [4].
Regarding `Cc1ccc(C(=O)Nc2cccc(/C=C/C(=O)c3nc4ccccc4[nH]3)c2)cc1`, the values for the half-maximal inhibitory concentration (IC50) with 143B, with MCF7 and in the experiment on HCT-116 were 6.56 µM, 9.69 µM and 1.66 µM, respectively.
On the same counts, the results for `COc1ccc(C(=O)Nc2cccc(/C=C/C(=O)c3nc4ccccc4[nH]3)c2)cc1` are 6.33 µM, 20.1 µM and 4.88 µM.
On the same counts, the results for `Cc1cc(C)cc(S(=O)(=O)Nc2cccc(/C=C/C(=O)c3nc4ccccc4[nH]3)c2)c1` are 3.33 µM, 4.57 µM and 1.22 µM.
In the case of `Cc1cccc(S(=O)(=O)Nc2cccc(/C=C/C(=O)c3nc4ccccc4[nH]3)c2)c1`, the Activity entry in the experiment with 143B, with MCF7 and in the experiment on HCT-116 was “Dose-dependent effect” in each case. For the same compound, the concentration for half-maximal inhibition (IC50) came to 0.791 µM in the experiment with 143B, 0.886 µM in the experiment with MCF7 and 0.597 µM in the experiment on HCT-116. The inhibition in experiment [1] worked out at 92.3%; in experiment [2] it was 45.6%; in experiment [3], 93.5%; in experiment [4], 50.1%.
In the case of `O=C(/C=C/c1cccc(NS(=O)(=O)c2ccc(Cl)cc2)c1)c1nc2ccccc2[nH]1`, the IC50 came out at 7.45 µM with 143B, 3.82 µM in the experiment with MCF7 and 1.96 µM in the experiment on HCT-116. In addition, the inhibition in experiment [1] is 58%; in experiment [2] it was 23.8%; in experiment [3] it was 58.1%; in experiment [4], 89.3%.
On to `O=C(/C=C/c1cccc(NC(=O)c2ccccc2Br)c1)c1nc2ccccc2[nH]1`, for which the IC50 was 6.05 µM with 143B, 4.52 µM in the experiment with MCF7 and 1.68 µM with HCT-116.
In the case of `Cc1cccc(C(=O)Nc2cccc(/C=C/C(=O)c3nc4ccccc4[nH]3)c2)c1`, the IC50 was 4.88 µM in the experiment with 143B, 5.59 µM in the experiment with MCF7 and 1.42 µM in the experiment with HCT-116. Also, the inhibition was 88.5% in experiment [1], 41.3% in experiment [2], 78% in experiment [3] and 45.2% in experiment [4].
Take `CC(C)C[C@H](NC(=O)[C@@H]1O[C@H]1C(=O)O)C(=O)NCCCCN=C(N)N`: the inhibition in experiment [1], in experiment [2] and in experiment [3] was 100% in each case.
Take `CC(C)(F)C[C@H](C[C@@H](c1ccc(-c2ccc(S(C)(=O)=O)cc2)cc1)C(F)(F)F)C(=O)NC1(C#N)CC1`: the IC50 in the experiment with 143B is 12.7 µM; in the experiment on MCF7, 45.4 µM; with HCT-116, above 100 µM. Further, the inhibition in experiment [1] was determined as 71.3%; in experiment [2], 100%; in experiment [3], 100%; in experiment [4], 100%.
For `O=C(Nc1cccc(/C=C/C(=O)c2nc3ccccc3[nH]2)c1)c1cc(Cl)cc(Cl)c1`, the IC50 is 3.66 µM in the experiment on 143B, above 100 µM with MCF7 and 1.65 µM in the experiment on HCT-116.
For `O=C(Nc1cccc(/C=C/C(=O)c2nc3ccccc3[nH]2)c1)c1ccccc1`, the half-maximal inhibitory concentration (IC50) with 143B came to 8.34 µM; with MCF7, 11.2 µM; in the experiment with HCT-116, 2.44 µM.
The like results for `O=C(Nc1cccc(/C=C/C(=O)c2nc3ccccc3[nH]2)c1)c1ccc(Cl)cc1` were, in that order, 7.44 µM, 8.41 µM and 2.27 µM.
In turn, `CCCNC(=O)[C@H]1O[C@@H]1C(=O)N[C@H](C(=O)N1CCC[C@H]1C(=O)O)[C@@H](C)CC` came in with an inhibition in experiment [2] of 100%.
As for `O=C(/C=C/c1cccc(NS(=O)(=O)c2cc(Cl)cc(Cl)c2)c1)c1nc2ccccc2[nH]1`, the IC50 with 143B was found to be 5.95 µM; in the experiment with MCF7 it was 20 µM; in the experiment on HCT-116, 2.84 µM.
The like results for `O=C(Nc1cccc(/C=C/C(=O)c2nc3ccccc3[nH]2)c1)c1ccc(Br)cc1` were, in that order, 7.31 µM, 7 µM and 2.23 µM.
Turning to `O=C(Nc1cccc(/C=C/C(=O)c2nc3ccccc3[nH]2)c1)c1cccc(C(F)(F)F)c1`, the values for the half-inhibitory concentration (IC50) in the experiment with 143B, with MCF7 and in the experiment on HCT-116 were 9.57 µM, 21.5 µM and 3.36 µM, respectively.
As for `O=C(/C=C/c1cccc(NS(=O)(=O)c2cccc(Cl)c2)c1)c1nc2ccccc2[nH]1`, the figures for the IC50 with 143B, in the experiment on MCF7 and with HCT-116 were 2.51 µM, 4.16 µM and 0.737 µM, respectively. For the same compound, the inhibition in experiment [1] was 78.9%; in experiment [2], 15.2%; in experiment [3], 89.2%; in experiment [4], 52.6%.
For the compound `Cc1cc(C)cc(C(=O)Nc2cccc(/C=C/C(=O)c3nc4ccccc4[nH]3)c2)c1`, the IC50 in the experiment with 143B was 4.01 µM; with MCF7, 24.6 µM; in the experiment on HCT-116, 1.55 µM.
Turning to `O=C(/C=C/c1cccc(NS(=O)(=O)c2ccccc2Cl)c1)c1nc2ccccc2[nH]1`, the IC50 came to 4.79 µM with 143B, 4.28 µM with MCF7 and 0.987 µM with HCT-116. Further, the inhibition in experiment [1] stood at 62.9%; in experiment [2], 32.5%; in experiment [3], 86.5%; in experiment [4], 45.7%.
In the experiment on HCT-116, `CC(=O)O[C@H]1C(=O)[C@@]2(C)[C@H]([C@H](OC(=O)c3ccccc3)[C@]3(O)C[C@H](OC(=O)[C@H](O)[C@@H](NC(=O)c4ccccc4)c4ccccc4)C(C)=C1C3(C)C)[C@]1(OC(C)=O)CO[C@@H]1C[C@@H]2O` [PACLITAXEL] showed an IC50 of 0.014 µM.
On to `O=C(/C=C/c1ccccc1)c1nc2ccccc2[nH]1`, for which the inhibition in experiment [1] is 35.4%; in experiment [2], 10.1%; in experiment [3], 37.9%; in experiment [4], 13%.
Turning to `COc1cccc(C(=O)Nc2cccc(/C=C/C(=O)c3nc4ccccc4[nH]3)c2)c1`, the half-maximal inhibitory concentration (IC50) amounted to 4.61 µM with 143B, 17.8 µM with MCF7 and 3.68 µM in the experiment with HCT-116.
Regarding `O=c1[nH]cc(F)c(=O)[nH]1` [FLUOROURACIL], the half-maximal inhibitory concentration (IC50) with 143B amounted to 25.2 µM; in the experiment on MCF7, 32.6 µM; in the experiment on HCT-116, 8.64 µM.
As to `O=C(Nc1cccc(/C=C/C(=O)c2nc3ccccc3[nH]2)c1)c1cccc(Br)c1`, the IC50 is 4.62 µM in the experiment with 143B, 5.21 µM in the experiment with MCF7 and 1.55 µM in the experiment on HCT-116.
On the same counts, the results for `O=C(/C=C/c1cccc(NC(=O)c2ccccc2Cl)c1)c1nc2ccccc2[nH]1` are 3.69 µM, 4.57 µM and 1.28 µM.
Regarding `Cc1ccc(S(=O)(=O)Nc2cccc(/C=C/C(=O)c3nc4ccccc4[nH]3)c2)cc1C`, the figures for the IC50 in the experiment on 143B, with MCF7 and in the experiment with HCT-116 were 5.05 µM, 5.86 µM and 2.23 µM, respectively.

Values taken from ChEMBL document CHEMBL4184179, “Synthesis and biological evaluation of novel synthetic chalcone derivatives as anti-tumor agents targeting Cat L and Cat K” (Bioorg Med Chem, 2018).
